Measured values taken from ChEMBL document CHEMBL1125581 (J Med Chem, 1991).

Key:
[1] = molecular target: T1, Muscarinic acetylcholine receptor M1 (Rattus norvegicus, UniProt P08482); assay: Inhibition of binding of [3H]N-methylscopolamine to muscarinic acetylcholine receptor M1 of transfected rat A9L cells.; assay type: cell-based
T1 sequence (P08482 whole entry): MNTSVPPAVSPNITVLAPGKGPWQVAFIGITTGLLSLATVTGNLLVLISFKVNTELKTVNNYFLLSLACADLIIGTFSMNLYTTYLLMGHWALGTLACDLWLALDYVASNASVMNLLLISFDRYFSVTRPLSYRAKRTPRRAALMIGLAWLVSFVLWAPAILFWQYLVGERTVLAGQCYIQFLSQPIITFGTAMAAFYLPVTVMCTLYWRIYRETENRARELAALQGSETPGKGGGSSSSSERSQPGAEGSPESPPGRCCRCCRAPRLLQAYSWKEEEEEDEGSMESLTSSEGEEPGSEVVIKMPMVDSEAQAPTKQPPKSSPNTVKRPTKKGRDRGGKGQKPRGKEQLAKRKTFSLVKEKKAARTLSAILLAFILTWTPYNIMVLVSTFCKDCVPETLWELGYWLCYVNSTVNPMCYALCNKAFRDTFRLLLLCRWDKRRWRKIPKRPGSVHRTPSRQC

[2] = molecular target: T2, Muscarinic acetylcholine receptor M2 (Rattus norvegicus, UniProt P10980); assay: Inhibition of binding of [3H]N-methylscopolamine to muscarinic acetylcholine receptor M2 of rat heart tissue membrane.; assay type: tissue-based
T2 sequence (P10980 whole entry): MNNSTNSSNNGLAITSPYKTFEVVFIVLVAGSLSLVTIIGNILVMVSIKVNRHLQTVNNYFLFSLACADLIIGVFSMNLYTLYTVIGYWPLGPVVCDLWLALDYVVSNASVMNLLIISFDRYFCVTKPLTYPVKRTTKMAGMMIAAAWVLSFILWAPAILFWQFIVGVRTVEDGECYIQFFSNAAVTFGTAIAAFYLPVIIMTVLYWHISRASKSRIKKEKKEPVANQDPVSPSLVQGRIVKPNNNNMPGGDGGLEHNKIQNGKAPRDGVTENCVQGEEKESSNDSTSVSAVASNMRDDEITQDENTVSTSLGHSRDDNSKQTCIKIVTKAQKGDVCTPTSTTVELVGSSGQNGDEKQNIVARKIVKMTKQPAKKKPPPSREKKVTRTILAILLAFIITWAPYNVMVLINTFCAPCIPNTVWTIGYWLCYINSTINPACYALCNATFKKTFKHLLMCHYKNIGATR
Summary of the method: (§1)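 Rat heart membranes (150–300 μg protein) incubated 90 min at 37 °C in DMEM-Hepes with 0.5 nM [3H]NMS and varied unlabeled analogue concentrations. Bound radioligand collected by rapid GF/B filtration, washed with ice-cold 0.9% NaCl, and scintillation counted. Nonspecific binding with 1 μM atropine subtracted. Ki values come from one to three determinations, each in triplicate.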

[3] = molecular target: Muscarinic acetylcholine receptor M3 (Rattus norvegicus, UniProt P08483); assay: Inhibition of binding of [3H]N-methylscopolamine to muscarinic acetylcholine receptor M3 of transfected rat A9L cells.; assay type: cell-based
Sequence of Muscarinic acetylcholine receptor M3 (P08483 whole entry): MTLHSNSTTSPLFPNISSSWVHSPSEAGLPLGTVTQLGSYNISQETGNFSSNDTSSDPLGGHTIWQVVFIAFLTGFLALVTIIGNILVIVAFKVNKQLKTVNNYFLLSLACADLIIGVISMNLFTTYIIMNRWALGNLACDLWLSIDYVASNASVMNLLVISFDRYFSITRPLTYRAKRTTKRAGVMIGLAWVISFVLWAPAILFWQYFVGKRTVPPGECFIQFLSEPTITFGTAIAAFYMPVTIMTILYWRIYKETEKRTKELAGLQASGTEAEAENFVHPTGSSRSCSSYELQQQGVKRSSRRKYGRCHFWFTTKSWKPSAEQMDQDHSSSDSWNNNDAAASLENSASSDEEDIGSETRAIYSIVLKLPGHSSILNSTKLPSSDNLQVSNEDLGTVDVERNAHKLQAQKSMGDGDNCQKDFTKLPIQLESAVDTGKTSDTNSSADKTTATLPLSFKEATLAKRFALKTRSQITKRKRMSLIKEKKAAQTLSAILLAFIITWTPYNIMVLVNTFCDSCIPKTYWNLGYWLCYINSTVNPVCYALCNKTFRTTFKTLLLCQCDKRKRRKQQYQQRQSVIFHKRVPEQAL

[4] = molecular target: T2, Muscarinic acetylcholine receptor M2; assay: Inhibition of binding of [3H]N-Methyl-scopolamine to Muscarinic acetylcholine receptor M2 of rat heart tissue membranes.; assay type: cell membranes, Membrane; summary of the method: as §1
[5] = molecular target: T1, Muscarinic acetylcholine receptor M1; assay: Inhibition of binding of [3H]N-Methyl-scopolamine to Muscarinic acetylcholine receptor M1 of transfected A9L cells.; assay type: cell-based
Summary of the method: (§2)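 Confluent A9L (transfected m1/m3) or NG108-15 (m4) cultures were lysed in 2 mM Tris-HCl pH 7.1/1 mM EDTA, 30 min, 2 °C, then homogenized. Crude membranes were spun at 50000g. Membranes (150–300 μg protein) were incubated with 0.5 nM [3H]NMS and varied analogue in DMEM-Hepes for 90 min at 37 °C, then filtered. Nonspecific binding was set with 1 μM atropine. Ki values are from 1–3 triplicate determinations.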

[6] = molecular target: T1, Muscarinic acetylcholine receptor M1; assay: The compound was tested for the inhibition of binding of [3H]N-Methyl-scopolamine to muscarinic acetylcholine receptor M1 of transfected A9L cells.; assay type: cell-based; summary of the method: as §2
[7] = molecular target: T3, Muscarinic acetylcholine receptor M4 (Rattus norvegicus, UniProt P08485); assay: Inhibition of binding of [3H]N-Methyl-scopolamine to muscarinic acetylcholine receptor M4 of rat […] NG108-15 cells; assay type: cell-based
T3 sequence (P08485 whole entry): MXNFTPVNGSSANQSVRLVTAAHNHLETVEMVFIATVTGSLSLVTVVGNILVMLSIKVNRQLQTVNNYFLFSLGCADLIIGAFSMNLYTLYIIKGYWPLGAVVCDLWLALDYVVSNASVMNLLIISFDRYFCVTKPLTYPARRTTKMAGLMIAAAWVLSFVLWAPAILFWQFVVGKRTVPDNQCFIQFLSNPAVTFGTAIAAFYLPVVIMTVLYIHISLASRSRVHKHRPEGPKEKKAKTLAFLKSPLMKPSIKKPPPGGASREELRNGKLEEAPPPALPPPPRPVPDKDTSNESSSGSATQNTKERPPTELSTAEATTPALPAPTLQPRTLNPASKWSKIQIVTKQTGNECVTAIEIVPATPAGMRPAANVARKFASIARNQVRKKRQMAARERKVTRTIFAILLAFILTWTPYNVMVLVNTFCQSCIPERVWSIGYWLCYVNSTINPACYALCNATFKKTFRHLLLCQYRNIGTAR

Row | Ki [1] | Ki [2] | Ki [3] | Ki [4] | Ki [5] | Ki [6] | Ki [7] | Compound
1 | > 30 µM | > 30 µM | > 30 µM | – | – | – | – | CN1CCN(CC(=O)N2c3ccc(S(N)(=O)=O)cc3C(=O)Nc3cccnc32)CC1
2 | 39.4 µM | 34.5 µM | > 100 µM | – | – | – | – | CC(=O)NCCC(=O)NCCN1CCN(CC(=O)N2c3ccccc3C(=O)Nc3cccnc32)CC1
3 | 9.65 µM | 8.82 µM | 10.8 µM | – | – | – | – | CC(=O)NCCCC(=O)NCCN1CCN(CC(=O)N2c3ccccc3C(=O)Nc3cccnc32)CC1
4 | – | – | – | 0.022 µM | 0.0033 µM | – | – | COc1ccccc1CNCCCCCCCCCCN1CCN(CC(=O)N2c3ccccc3C(=O)Nc3cccnc32)CC1
5 | – | – | – | – | – | 8.9 µM | – | CN1CCN(CC(=O)N2c3ccccc3C(=O)N(CCCCCCC#N)c3cccnc32)CC1
6 | 1.68 µM | 1.09 µM | 3.47 µM | – | – | – | – | CC(C)(C)OC(=O)NCCCCNC(=O)c1ccc(CN2CCN(CC(=O)N3c4ccccc4C(=O)Nc4cccnc43)CC2)cc1
7 | – | – | – | 0.05 µM | 0.052 µM | – | – | CC(=O)NCCCCCCCCCN1CCN(CC(=O)N2c3ccccc3C(=O)Nc3cccnc32)CC1
8 | 1.81 µM | 0.84 µM | – | – | – | – | – | O=C1Nc2cccnc2N(C(=O)CN2CCN(CCCN3C(=O)c4ccccc4C3=O)CC2)c2ccccc21
9 | 9.53 µM | 6.34 µM | 11.5 µM | – | – | – | – | NCCCC(=O)NCCN1CCN(CC(=O)N2c3ccccc3C(=O)Nc3cccnc32)CC1
10 | – | – | – | 0.026 µM | 0.02 µM | – | – | NCCCCCCCCN1CCN(CC(=O)N2c3ccccc3C(=O)Nc3cccnc32)CC1
11 | 1.39 µM | 0.96 µM | 3.65 µM | – | – | – | 1.04 µM | NCCNC(=O)c1ccc(CN2CCN(CC(=O)N3c4ccccc4C(=O)Nc4cccnc43)CC2)cc1
12 | 4.66 µM | 11 µM | 3.62 µM | – | – | – | – | CSc1ccc2c(c1)C(=O)Nc1cccnc1N2C(=O)CN1CCN(C)CC1
13 | 13.3 µM | 6.06 µM | 6.19 µM | – | – | – | – | CC(C)(C)OC(=O)NCCC(=O)NCCN1CCN(CC(=O)N2c3ccccc3C(=O)Nc3cccnc32)CC1
14 | 4.8 µM | 3.34 µM | 4.1 µM | – | – | – | – | CC(C)(C)OC(=O)NCCCC(=O)NCCN1CCN(CC(=O)N2c3ccccc3C(=O)Nc3cccnc32)CC1
15 | – | – | – | 0.0117 µM | 0.0158 µM | – | – | NCCCCCCCCCCN1CCN(CC(=O)N2c3ccccc3C(=O)Nc3cccnc32)CC1
16 | – | – | – | 0.043 µM | 0.075 µM | – | – | CC(=O)NCCCCCCCCCCN1CCN(CC(=O)N2c3ccccc3C(=O)Nc3cccnc32)CC1
17 | 0.0018 µM | 0.0503 µM | 0.0069 µM | – | – | – | 0.0174 µM | Cc1scc2c1N(C(=O)CN1CCN(C)CC1)c1ccccc1NC2=O [TELENZEPINE]
18 | 4.34 µM | 5.84 µM | 6.65 µM | – | – | – | – | NCCC(=O)NCCN1CCN(CC(=O)N2c3ccccc3C(=O)Nc3cccnc32)CC1
19 | > 100 µM | > 100 µM | > 100 µM | – | – | – | > 100 µM | CS(=O)(=O)N1CCN(CC(=O)N2c3ccccc3C(=O)Nc3cccnc32)CC1
20 | – | – | – | 0.057 µM | 0.066 µM | – | – | NCCCCCCCN1CCN(CC(=O)N2c3ccccc3C(=O)Nc3cccnc32)CC1
21 | 0.06 µM | 0.02 µM | – | – | – | – | – | O=C1Nc2cccnc2N(C(=O)CN2CCN(CCCCCN3C(=O)c4ccccc4C3=O)CC2)c2ccccc21
22 | 0.33 µM | 0.24 µM | 0.24 µM | – | – | – | 0.22 µM | O=C1Nc2cccnc2N(C(=O)CN2CCN(Cc3ccccc3)CC2)c2ccccc21

Row | Ki [1] | Ki [2] | Ki [3] | Ki [4] | Ki [5] | Ki [6] | Ki [7] | Compound
23 | > 100 µM | > 100 µM | > 100 µM | – | – | – | > 100 µM | O=C1Nc2cccnc2N(C(=O)CN2CCN(C(=S)Nc3ccccc3)CC2)c2ccccc21
24 | 3.87 µM | 5.12 µM | – | – | – | – | – | NCCCN1CCN(CC(=O)N2c3ccccc3C(=O)Nc3cccnc32)CC1
25 | 1.19 µM | 3.04 µM | 1.97 µM | – | – | – | 2.84 µM | NCCN1CCN(CC(=O)N2c3ccccc3C(=O)Nc3cccnc32)CC1
26 | 3.08 µM | 1.74 µM | – | – | – | – | – | NCCCCN1CCN(CC(=O)N2c3ccccc3C(=O)Nc3cccnc32)CC1
27 | 0.0371 µM | 0.0214 µM | 0.046 µM | – | – | – | 0.0232 µM | CC(C)(C)OC(=O)NCCCCCCN1CCN(CC(=O)N2c3ccccc3C(=O)Nc3cccnc32)CC1
28 | – | – | – | 0.0135 µM | 0.003 µM | – | – | CCN(CC)CCCCCCCCCCN1CCN(CC(=O)N2c3ccccc3C(=O)Nc3cccnc32)CC1
29 | > 100 µM | > 100 µM | > 100 µM | – | – | – | > 100 µM | O=C1Nc2cccnc2N(C(=O)CN2CCN(C(=O)c3ccccc3)CC2)c2ccccc21
30 | > 30 µM | – | > 30 µM | – | – | – | – | CN1CCN(CC(=O)N2c3ccc(S(=O)(=O)NCCN)cc3C(=O)Nc3cccnc32)CC1
31 | 5.8 µM | 3.2 µM | 9.5 µM | – | – | – | – | O=C1Nc2cccnc2N(C(=O)CN2CCN(CCO)CC2)c2ccccc21
32 | 0.17 µM | 0.089 µM | 0.12 µM | – | – | – | 0.21 µM | O=C1Nc2cccnc2N(C(=O)CN2CCN(CCCCN3C(=O)c4ccccc4C3=O)CC2)c2ccccc21
33 | 1.31 µM | 1.34 µM | – | – | – | – | – | NCCCCCCN1CCN(CC(=O)N2c3ccccc3C(=O)Nc3cccnc32)CC1
34 | 0.67 µM | 2.52 µM | 0.97 µM | – | – | – | 2.57 µM | CC(=O)NCCN1CCN(CC(=O)N2c3ccccc3C(=O)Nc3cccnc32)CC1
35 | > 30 µM | – | > 30 µM | – | – | – | – | CN1CCN(CC(=O)N2c3ccc(S(=O)(=O)NCCNC(=O)OC(C)(C)C)cc3C(=O)Nc3cccnc32)CC1
36 | 1.17 µM | 5.89 µM | – | – | – | – | – | NCCCCCN1CCN(CC(=O)N2c3ccccc3C(=O)Nc3cccnc32)CC1
37 | – | – | – | 0.024 µM | 0.024 µM | – | – | NCCCCCCCCCN1CCN(CC(=O)N2c3ccccc3C(=O)Nc3cccnc32)CC1
38 | > 30 µM | – | > 30 µM | – | – | – | – | CC(=O)NCCNS(=O)(=O)c1ccc2c(c1)C(=O)Nc1cccnc1N2C(=O)CN1CCN(C)CC1
39 | – | 2.5 µM | – | – | – | – | – | CC(C)(C)OC(=O)NCCNC(=O)c1ccc(CN2CCN(CC(=O)N3c4ccccc4C(=O)Nc4cccnc43)CC2)cc1
40 | 1.67 µM | 1.37 µM | – | – | – | – | – | C#CCN1CCN(CC(=O)N2c3ccccc3C(=O)Nc3cccnc32)CC1
41 | > 100 µM | > 100 µM | > 100 µM | – | – | – | > 100 µM | CC(=O)N1CCN(CC(=O)N2c3ccccc3C(=O)Nc3cccnc32)CC1
42 | 4.4 µM | – | 4.4 µM | – | – | – | – | CN1CCN(CC(=O)N2c3cc(CO)ccc3C(=O)Nc3cccnc32)CC1
43 | – | – | – | 0.018 µM | 0.018 µM | – | – | O=C1Nc2cccnc2N(C(=O)CN2CCN(CCCCCCN3C(=O)c4ccccc4C3=O)CC2)c2ccccc21
